# Bioassay records deposited in PubChem by several laboratories.
# TDP2 inh = TDP2 (human) inhibition, absorbance primary screen; O95551; recombinant TDP2, T5PNP hydrolysis, p-nitrophenol absorbance 415 nm; inhibition, % at 12.8 µM; 370,000 tested, 0.34% active; AID 720702;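 active = inhibition above the mean of all tested compounds plus 3 SD, set per campaign, cut at about 25% in these data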;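 note: 0% = DMSO with enzyme and 100% = buffer with substrate but no TDP2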
# Target sequence (O95551 whole entry, looked up): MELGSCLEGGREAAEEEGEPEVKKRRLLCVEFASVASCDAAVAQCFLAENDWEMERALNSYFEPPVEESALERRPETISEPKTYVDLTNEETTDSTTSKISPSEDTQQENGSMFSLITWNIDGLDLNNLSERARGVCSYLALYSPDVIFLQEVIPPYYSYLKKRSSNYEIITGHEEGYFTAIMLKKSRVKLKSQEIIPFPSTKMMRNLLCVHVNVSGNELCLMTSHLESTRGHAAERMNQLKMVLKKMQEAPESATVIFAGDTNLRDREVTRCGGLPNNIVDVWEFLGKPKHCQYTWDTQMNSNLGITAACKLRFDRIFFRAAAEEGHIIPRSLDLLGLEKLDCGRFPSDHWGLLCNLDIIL
#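 Material: recombinant human TDP2; quantity: TDP2 enzyme at 120 nM final; medium: Tris-HCl pH 7.5 with MgCl2; compound: single concentration, 12.8 µM nominal, with 1% DMSO; incubation: 2 h enzyme incubation at 37 °C; signal: epi absorbance; measure: percent inhibition; benchmarks: high control without enzyme, low control DMSO plus TDP2; repeats: singlicate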
# PP1 inh = blocks human PP1-alpha phosphatase, a PP5 counter-screen | P62136 | purified PP1alpha, OMFP fluorescence | inhibition, % at 6.7 µM | 320,000 tested, 0.9% active;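 active = inhibition above the mean inhibition of all tested compounds plus 3 SD, computed separately for each screening campaign, cut at about 15% in these data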
# Target sequence (P62136 whole entry, looked up): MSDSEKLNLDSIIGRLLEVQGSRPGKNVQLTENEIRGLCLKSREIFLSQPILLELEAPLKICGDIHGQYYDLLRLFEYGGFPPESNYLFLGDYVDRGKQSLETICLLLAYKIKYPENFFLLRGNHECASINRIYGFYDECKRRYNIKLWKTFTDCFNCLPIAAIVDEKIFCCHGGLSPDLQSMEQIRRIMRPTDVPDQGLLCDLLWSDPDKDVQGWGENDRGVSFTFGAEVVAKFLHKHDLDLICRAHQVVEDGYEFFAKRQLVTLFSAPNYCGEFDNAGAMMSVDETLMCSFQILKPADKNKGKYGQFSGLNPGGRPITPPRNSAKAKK
# GSTO1 counter = counter-screen for RBBP9 inhibitors: inhibitors of human GSTO1; P78417; recombinant GSTO1, activity-based probe fluorescence polarization; inhibition, % at 5.96 µM; 300,000 tested, 1.1% active; AID 1974;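 active = inhibition above the campaign mean inhibition plus 3 SD, cut at about 35% in these data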;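 note: 0% = GSTO1-1 with DMSO and 100% = wells lacking GSTO1-1 enzyme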
# Apaf-1 inh = inhibitors of human Apaf-1 apoptosome; reconstituted apoptosome caspase-3 activity, DEVD-Rh110 fluorescence; inhibition, % at 20 µM; 330,000 tested, 0.71% active; AID 489030; active = inhibition of at least 40% at 20 µM;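 note: plate controls were DMSO wells for no effect and DEVD-CHO caspase inhibitor wells for full effect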
#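 System: reconstituted apoptosome with Apaf-1, cytochrome c, caspase-9, procaspase-3, dATP; Signal: Rh110 fluorescence intensity; Schedule: 30 min compound preincubation, 50 min activation, room temperature; Reagent: cytochrome c trigger plus (Z-DEVD)2-Rh110 caspase-3 substrate.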
# PP5 inh = blocks human protein phosphatase 5 activity | purified PP5c, OMFP substrate fluorescence | inhibition, % at 6.7 µM | 320,000 tested, 0.18% active;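 active = inhibition above the campaign's mean inhibition across all tested compounds plus 3 SD, cut at about 9.5% in these data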;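 note: 0% = DMSO only and 100% = 100 µM cantharidin control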
# GSTO1 inh conf = GSTO1 (human) inhibition, confirmation | shares compounds with GSTO1 counter | recombinant GSTO1, probe fluorescence polarization | inhibition, % at 5.96 µM | 2,400 tested, 54% active | AID 2176;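 active = inhibition above the primary screen's cutoff, its mean inhibition plus 3 SD, cut at about 35% in these data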;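 note: loss of polarization as inhibitors block binding of rhodamine sulfonate ester activity probe; 0% = GSTO1 with DMSO and 100% = wells lacking GSTO1 enzyme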
# GSTO1 ABPP inh = GSTO1 (human) inhibition by gel ABPP | recombinant GSTO1, gel ABPP SE-Rh probe fluorescence | 130 tested, 30% active | AID 463110 | shares compounds with GSTO1 counter | inhibition, % at 1 µM;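 active = inhibition of the enzyme GSTO1 above about 75%, limit read from the data; inactive = inhibition below that limit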
# * hit, by the source's call; x = no result shown. Compounds with a hit are over-represented: about 2.1% of the library has one in this group of screens.
SMILES,TDP2 inh,PP1 inh,GSTO1 counter,Apaf-1 inh,PP5 inh,others
C[C@H]1[C@@H](OC(=O)Nc2ccccc2F)CC[C@@]23CCCN2C(=O)CCC[C@@H]13,2,x,x,x,x,
O=C1C2C3C=CC(C2C(=O)N1c1ccc(O)cc1)C1C2C(=O)N(c4ccc(O)cc4)C(=O)C2C31 (centres undefined),-5,-5,42*,-16,-2,GSTO1 inh conf=10
CCOc1ccc(-c2nnc(N)s2)cc1,-1,0,-2,-18,1,
O=C(Nc1cccc(F)c1)O[C@@H]1CC[C@@]23CCCN2C(=O)CCC[C@H]3C1,-6,x,x,x,x,
CCCC(=O)Nc1cc(C(=O)O)ccc1Sc1ccccc1,3,-2,1,0,-2,
CCCNC(=O)c1ccc2c(=O)n3c(-c4ccc(C)cc4)csc3nc2c1,2,2,46*,29,3,GSTO1 inh conf=28
CCOC(=O)[C@]12CCCC3=C1N(CCC3)C(=O)[C@@H](CC(=O)NCC1CCCCC1)C2,0,x,x,x,x,
Cc1ccc(N(CCC#N)C(=O)CCl)cc1C,6,-5,93*,-8,3,GSTO1 inh conf=90*;GSTO1 ABPP inh=18
CCc1cc2ccccc2nc1Cl,-4,0,0,-1,-2,
Cc1cc(=O)[nH]c(N/N=C/c2ccc(O)c(O)c2)n1,-5,1,42*,5,3,GSTO1 inh conf=7
CCN(CC)c1ccc(NC2=C(Cl)C(=O)c3ccccc3C2=O)cc1,x,2,83*,x,3,GSTO1 inh conf=84*
O=C(CSc1nc2ccsc2c(=O)n1CC1CCC(C(=O)O)CC1)c1ccc(F)cc1 (centres undefined),10,-5,3,-3,1,
Cc1[nH]c(=O)nc(SCc2ccc(Cl)c(Cl)c2)c1C#N,-23,-1,0,1,3,
CCOc1ccc(/C=N/Nc2ccccc2)cc1,3,-1,41*,12,0,GSTO1 inh conf=16
CC1(C)CC(=O)C(C=Nc2ccc3c(c2)OCO3)=C(O)C1,-9,-3,-10,-8,-1,
Cc1n[nH]c(C)c1S(=O)(=O)NCCc1ccccc1F,-1,x,x,x,x,
CC(=O)Oc1ccc(OC(C)=O)c(S(=O)(=O)c2ccc(C)c(C)c2)c1,-14,0,47*,2,-1,GSTO1 inh conf=7
Cc1cc(C(=O)NNC(=O)c2ccc(Cl)cc2)no1,0,-2,48*,-6,0,GSTO1 inh conf=7
Cc1ccc(S(=O)(=O)N2CCCCC2)cc1NS(=O)(=O)c1cccc(C(=O)O)c1,5,-3,39*,8,1,GSTO1 inh conf=32
O=C(CCl)Nc1ccc(-c2ccccc2)cc1,-5,-1,76*,-7,-4,GSTO1 inh conf=84*
O=C(OCn1ncc(Cl)c(Cl)c1=O)c1ccc(F)cc1,x,-4,44*,18,1,GSTO1 inh conf=29
Cc1cc(N2C(=O)C(O)=C(C(=O)c3ccc(C)o3)C2c2cccs2)no1 (centres undefined),0,6,-1,4,-1,
O[C@@H](Cc1ccccc1)[C@@H](/C=C/c1ccccc1)NCCc1ccccc1,-3,x,x,x,x,
CCN(CC)C(=O)[C@H]1C[C@H](CC(=O)NC/C=C(\C)CCC=C(C)C)C(=O)N2CCc3c([nH]c4ccc(Cl)cc34)[C@]12C,-7,x,x,36,x,
COc1ccc(CN(CCC(c2ccccc2)c2ccc(OC(C)C)cc2)C(=O)CCl)cc1OC (centres undefined),4,8,78*,34,4,GSTO1 inh conf=90*;GSTO1 ABPP inh=90*
SMILES,TDP2 inh,PP1 inh,GSTO1 counter,Apaf-1 inh,PP5 inh,others
CCn1c(CSc2nnc(-c3cccnc3)n2-c2ccccc2C)nc2cc(C(=O)O)ccc21,x,1,69*,5,0,GSTO1 inh conf=59*
CCc1n[nH]c(=S)n1/N=C/c1c(O)ccc2ccccc12,-6,-3,38*,-7,-1,GSTO1 inh conf=8
Cc1sc(NC(=O)CCl)c(C(=O)c2ccccc2)c1C,-12,2,74*,24,3,GSTO1 inh conf=97*
CCCCCn1c(=O)c2ccccc2n2c(CCl)nnc12,7,-4,84*,13,0,GSTO1 inh conf=95*;GSTO1 ABPP inh=63
CCOc1cccc(/C=N/N=C/c2cccc(OCC)c2O)c1O,2,x,x,2,x,
O=C(OC1CCc2ccccc2C1=O)c1ccccc1O (centres undefined),7,0,54*,15,2,GSTO1 inh conf=48*
CCOC(=O)N1CCN(C(=O)C[C@H]2C[C@@]3(C(=O)OC)C(=C[C@H](C4CCCC4)O[C@@H]3C)N(Cc3ccco3)C2=O)CC1,-5,x,x,x,x,
COc1ccc(NC(=S)NC(=O)c2ccc(Br)o2)cc1,7,-2,45*,1,-1,GSTO1 inh conf=35
COC(=O)[C@]12C[C@H](CC(=O)N3CCN(C(=O)c4ccco4)CC3)C(=O)N(Cc3cccc4ccccc34)C1=C[C@H](C1CCCC1)O[C@@H]2C,-5,x,x,x,x,
CCOc1ccc(CNc2ccc(N3CCCC3)cc2)cc1,x,16*,66*,35,1,GSTO1 inh conf=55*
Cc1cc(C)c(NC(=O)CSc2nc3ncc(Br)cc3[nH]2)c(C)c1,18,3,5,-4,2,
O=[N+]([O-])c1ccc(Oc2ccc(S(=O)(=O)Nc3ccccc3)cc2)cc1,x,1,0,9,-2,
CC1CCC2(CCC(=O)N2CCCOC(=O)Nc2cccc(C(F)(F)F)c2)CC1 (centres undefined),-3,x,x,x,x,
CCCCc1c(-c2ccccc2OC)ncn1Cc1ccc(Br)cc1,8,x,x,x,x,
CCOc1cccc(C=Nc2cc(C)cc(C)c2O)c1O,-5,0,45*,12,0,GSTO1 inh conf=-1
COc1cc2cccc(OC)c(=O)c2c(O)c1OC,5,0,0,1,-2,
CC1=C(C(=O)N(C(C)C)C(C)C)CC(CC(=O)NC(c2ccccc2)c2ccccc2)C(=O)N1CCC1=CCCCC1 (centres undefined),6,x,x,x,x,
CC(COc1cccc(Br)c1)CN1CCC(C(O)(c2ccccc2)c2ccccc2)CC1 (centres undefined),0,x,x,x,x,
Cc1ccc(-c2csc(/C(C#N)=C/Nc3ccc4c(c3)OCCO4)n2)cc1,10,-5,-1,-9,1,
